Assays:
[1] = biological target: CNGA3 ΔN (51-107), 613X channels (Homo sapiens, UniProt Q16281, DEL51-107); experiment: Inside-out patch clamp, CNGA3 ΔN; format: biochemical
[2] = biological target: T1, CNGA3 C7K/R-A (K624A, K629A, R643A, R646A, K657A, K659A, R661A) channels (Homo sapiens, UniProt Q16281, K624A/K629A/K657A/K659A/R643A/R646A/R661A); experiment: Inside-out patch clamp, CNGA3 C7K/R-A; format: biochemical
T1 sequence (Q16281 1-694 K624A/K629A/R643A/R646A/K657A/K659A/R661A): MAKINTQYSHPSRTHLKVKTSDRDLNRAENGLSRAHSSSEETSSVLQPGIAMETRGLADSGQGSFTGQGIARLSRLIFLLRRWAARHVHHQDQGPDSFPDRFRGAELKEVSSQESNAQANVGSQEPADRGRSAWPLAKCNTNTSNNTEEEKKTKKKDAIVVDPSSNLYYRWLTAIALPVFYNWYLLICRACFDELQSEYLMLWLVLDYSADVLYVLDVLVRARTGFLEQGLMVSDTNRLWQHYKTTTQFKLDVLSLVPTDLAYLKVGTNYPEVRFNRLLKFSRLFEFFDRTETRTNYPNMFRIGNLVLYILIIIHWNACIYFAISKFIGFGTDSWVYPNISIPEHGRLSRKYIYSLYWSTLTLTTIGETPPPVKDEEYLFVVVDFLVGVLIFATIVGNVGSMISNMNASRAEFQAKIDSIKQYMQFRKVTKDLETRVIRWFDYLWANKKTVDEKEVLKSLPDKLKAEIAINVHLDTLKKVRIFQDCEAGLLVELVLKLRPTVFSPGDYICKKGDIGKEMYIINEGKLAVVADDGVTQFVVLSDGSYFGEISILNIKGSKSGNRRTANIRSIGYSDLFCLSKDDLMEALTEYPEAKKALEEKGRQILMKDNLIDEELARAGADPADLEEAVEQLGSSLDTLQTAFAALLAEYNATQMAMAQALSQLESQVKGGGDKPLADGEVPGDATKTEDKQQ

A2ΔN+B1 channels = A2ΔN+B1 channels (UniProt Q00195+Q14028, DEL61-90); experiment: Inside-out patch clamp, A2ΔN+B1; format: biochemical, rat, human; conditions: 1 µM PIP3
Summary of the method: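 Subunit cRNAs (~20 ng, B in excess over A) injected into stage IV Xenopus oocytes; inside-out patches 2–7 d later, 20–22°C, symmetric 130 mM NaCl, 0.2 mM EDTA, 3 mM Hepes pH 7.2. Heteromer formation checked by 25 µM l-cis-diltiazem with 1 mM cGMP. diC8 phosphoinositides applied intracellularly in phosphatase-inhibitor cocktail. cGMP dose–response at +80 mV, leak-subtracted, Hill fit before/after for K1/2; mean ± SEM.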

GST fusion A3C7K/R-A = GST fusion A3C7K/R-A (Homo sapiens, UniProt Q16281, K624A/K629A/K657A/K659A/R643A/R646A/R661A); experiment: In vitro PIP3-agarose bead pull-down, A3C7K/R-A; format: binding; conditions: PIP3-agarose beads, anti-GST immunoblot; compared with A3C
Summary of the method: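 Recombinant GST fusions of channel fragments expressed in E. coli and purified; soluble fraction kept after 20,000 g, 4°C, 30 min. Protein (2 µg/ml) rocked with PIP3- or control agarose beads, 2 h, 4°C, in 10 mM Hepes pH 7.4, 50 mM NaCl, 2 mM EDTA, 0.25% Triton X-100, 0.25% NP-40. Five washes, elution in sample buffer, reducing SDS gel, anti-GST (1:2,000, overnight) immunoblot, chemiluminescence; […].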

[3] = read-out: K1/2 cGMP, +80 mV, no PIPn

| Compound | Hill coefficient ([1]; cGMP activation) | EC50 [1, 3] | Hill coefficient ([2]; cGMP activation) | EC50 [2, 3] | Po max cGMP ([2]; saturating cGMP) | regulation of K1/2 cGMP by PIP3 (A2ΔN+B1 channels) | in vitro PIP3 binding (GST fusion A3C7K/R-A) |
| --- | --- | --- | --- | --- | --- | --- | --- |
| Nc1nc2c(ncn2[C@@H]2O[C@@H]3COP(=O)(O)O[C@H]3[C@H]2O)c(=O)[nH]1 [cGMP, cyclic guanosine monophosphate] | 1.90 ± 0.06 (4) | 11.1 ± 2.28 µM | 2.00 ± 0.00 (6) | 9.37 ± 0.29 µM | 0.92 ± 0.01 (4) |  |  |
| phosphatidylinositol (3,4,5)-trisphosphate [PIP3] |  |  |  |  |  | insensitive to regulation by PIP3 | attenuated binding to PIP3 beads |
